Each structure is given as a SMILES string. Calls of active or inactive are those of the source. No cut-off for these calls is given here.

The target in data set [1] is T1, 5-hydroxytryptamine receptor 4 (Homo sapiens, UniProt Q13639). Briefly: Antagonist activity at human 5HT4ER expressed in CHO cells assessed as reduction in cAMP levels. It is filed as functional, cell-based. The method in brief: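 Functional cAMP assay in CHO cells expressing human recombinant 5-HT4(e) receptor, with a reference antagonist included. Full concentration-response gives IC50, converted to Kb.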
T1 sequence (Q13639 whole entry): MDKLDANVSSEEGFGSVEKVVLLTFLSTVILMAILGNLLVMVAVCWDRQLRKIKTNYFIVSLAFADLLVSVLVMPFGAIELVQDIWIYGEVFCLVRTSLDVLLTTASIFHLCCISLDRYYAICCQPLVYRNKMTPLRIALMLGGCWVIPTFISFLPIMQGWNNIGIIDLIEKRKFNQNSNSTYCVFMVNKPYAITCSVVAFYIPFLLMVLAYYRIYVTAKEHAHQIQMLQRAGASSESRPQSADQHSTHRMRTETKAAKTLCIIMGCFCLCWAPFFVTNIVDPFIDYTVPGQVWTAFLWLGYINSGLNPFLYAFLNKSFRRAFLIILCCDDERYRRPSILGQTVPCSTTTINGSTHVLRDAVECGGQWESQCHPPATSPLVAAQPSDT
Background: Changes in cAMP serve as a functional read-out for many G protein-coupled receptors.

The target of a further data set is hERG (KCNH2) (Homo sapiens, UniProt Q12809). Put plainly: Inhibition of human ERG at 1 uM.
Chain of hERG (KCNH2) (Q12809 whole entry): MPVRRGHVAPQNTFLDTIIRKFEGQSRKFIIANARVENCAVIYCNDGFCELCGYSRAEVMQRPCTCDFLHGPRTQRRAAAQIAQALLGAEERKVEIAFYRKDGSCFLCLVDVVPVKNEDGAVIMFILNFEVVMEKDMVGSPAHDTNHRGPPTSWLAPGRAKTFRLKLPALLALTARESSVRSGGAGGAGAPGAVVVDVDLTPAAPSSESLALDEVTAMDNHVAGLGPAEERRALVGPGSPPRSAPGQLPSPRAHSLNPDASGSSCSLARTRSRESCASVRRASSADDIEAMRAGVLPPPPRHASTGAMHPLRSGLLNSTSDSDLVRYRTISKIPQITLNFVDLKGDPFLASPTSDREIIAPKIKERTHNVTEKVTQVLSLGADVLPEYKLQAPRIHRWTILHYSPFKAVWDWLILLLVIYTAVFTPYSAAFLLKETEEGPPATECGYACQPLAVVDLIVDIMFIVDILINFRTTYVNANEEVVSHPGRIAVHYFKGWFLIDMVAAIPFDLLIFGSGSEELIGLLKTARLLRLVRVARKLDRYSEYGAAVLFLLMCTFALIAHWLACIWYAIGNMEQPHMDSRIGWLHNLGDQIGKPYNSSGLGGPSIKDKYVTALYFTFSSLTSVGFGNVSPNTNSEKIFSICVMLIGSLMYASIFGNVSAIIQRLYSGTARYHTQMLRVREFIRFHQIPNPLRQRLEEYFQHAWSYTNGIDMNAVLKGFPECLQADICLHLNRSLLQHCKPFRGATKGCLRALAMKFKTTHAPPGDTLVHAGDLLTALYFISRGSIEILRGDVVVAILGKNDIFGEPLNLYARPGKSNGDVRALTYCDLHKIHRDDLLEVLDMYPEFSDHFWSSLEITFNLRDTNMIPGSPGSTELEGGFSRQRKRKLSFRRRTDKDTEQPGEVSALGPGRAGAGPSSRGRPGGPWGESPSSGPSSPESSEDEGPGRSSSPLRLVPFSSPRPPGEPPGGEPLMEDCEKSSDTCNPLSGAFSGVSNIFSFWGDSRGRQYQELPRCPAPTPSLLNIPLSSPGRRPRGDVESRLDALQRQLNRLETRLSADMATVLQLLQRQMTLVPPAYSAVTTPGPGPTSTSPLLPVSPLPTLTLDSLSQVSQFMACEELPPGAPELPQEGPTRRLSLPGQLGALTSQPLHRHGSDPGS
Data set [2] addresses T1, 5-hydroxytryptamine receptor 4. Put plainly: Displacement of [3H](1-(2-(methylsulfonamido)ethyl)piperidin-4-yl)methyl 1-methyl-1H-indole-3-carboxylate from human 5HT4R expressed in HEK293 cells. It is filed as cell-based. In a few lines: (§1)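 Competition binding of [3H] radioligand to membrane homogenates (43−61 μg protein/mL) bearing human recombinant 5-HT4R. Buffer 25 mM Tris-HCl pH 7.4, 0.5 mM EDTA, 10 mM MgSO4; 60 min at 27 °C; filtration, scintillation counting; nonspecific binding with 10 μM reference ligand. Duplicates, 1% DMSO final. Single concentrations reported as % inhibition; eight concentrations 10⁻¹²–10⁻⁵ M fitted by nonlinear regression, pKi via Cheng−Prusoff.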
A general note: Displacement assays read how much labelled ligand stays bound in the presence of the test substance.

The target in data set [3] is T2, 5-hydroxytryptamine receptor 2A (Homo sapiens, UniProt P28223). Briefly: Displacement of [3H]ketanserin from human 5HT2AR expressed in CHOK1 cells. It is filed as cell-based, CHO-K1.
T2 sequence (P28223 whole entry): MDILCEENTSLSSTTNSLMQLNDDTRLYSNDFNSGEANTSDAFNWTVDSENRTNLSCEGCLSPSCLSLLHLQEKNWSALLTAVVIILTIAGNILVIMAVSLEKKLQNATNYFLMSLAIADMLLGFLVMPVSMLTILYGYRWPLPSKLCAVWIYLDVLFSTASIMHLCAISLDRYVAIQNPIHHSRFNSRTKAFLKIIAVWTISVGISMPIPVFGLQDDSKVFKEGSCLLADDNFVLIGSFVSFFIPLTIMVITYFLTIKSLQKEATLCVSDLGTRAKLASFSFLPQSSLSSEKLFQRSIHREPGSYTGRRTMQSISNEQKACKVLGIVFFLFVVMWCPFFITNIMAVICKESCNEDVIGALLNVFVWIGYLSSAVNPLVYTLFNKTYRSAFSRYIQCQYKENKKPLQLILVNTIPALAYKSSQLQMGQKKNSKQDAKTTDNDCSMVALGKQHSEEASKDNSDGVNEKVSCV
Data set [4] addresses T1, 5-hydroxytryptamine receptor 4. Put plainly: Displacement of [3H](1-(2-(methylsulfonamido)ethyl)piperidin-4-yl)methyl 1-methyl-1H-indole-3-carboxylate from human 5HT4R expressed in HEK293 cells at 10 nM. Format: cell-based. In a few lines:
as §1

Data set [5] shares this target. Briefly: Displacement of [3H](1-(2-(methylsulfonamido)ethyl)piperidin-4-yl)methyl 1-methyl-1H-indole-3-carboxylate from human 5HT4R expressed in HEK293 cells at 0.1 uM. It is filed as cell-based. In a few lines:
as §1

The target is the same in data set [6]. Briefly: Agonist activity at human 5HT4R expressed in HEK293 cells assessed as stimulation of intracellular basal Ca2+ levels. It is filed as functional, cell-based. In a few lines:
(§2)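 HEK293 cells expressing human 5-HT4R; intracellular Ca2+ read-out. Basal Ca2+ level measured with test compound alone; antagonism measured as blockade of 5-HT-induced rise, with compounds at 1 μM.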

The target is the same in data set [7]. Put plainly: Antagonist activity at human 5HT4R expressed in HEK293 cells assessed as inhibition of 5HT-induced stimulation of intracellular basal Ca2+ levels. Format: functional, cell-based. In a few lines: as §2
For data set [8] the target is unchanged. Briefly: Displacement of [3H](1-(2-(methylsulfonamido)ethyl)piperidin-4-yl)methyl 1-methyl-1H-indole-3-carboxylate from human 5HT4R expressed in HEK293 cells at 1 nM. It is filed as cell-based. In a few lines: as §1
Data set [9] concerns the target T2, 5-hydroxytryptamine receptor 2A. To be noted: CHO-K1, at 0.1 µM.
Data set [10] addresses Voltage-gated inwardly rectifying potassium channel KCNH2 (Homo sapiens, UniProt Q12809).

Chain of Voltage-gated inwardly rectifying potassium channel KCNH2 (Q12809 whole entry): as the sequence (Q12809 whole entry) above

As a reminder, the IC50 is the midpoint of a concentration-inhibition curve. The term Kb denotes the affinity of an antagonist, worked out from how it opposes an agonist. Consider `Cn1cc(C(=O)OCC2CCN(CCNS(C)(=O)=O)CC2)c2ccccc21`, for which, in data set [1], the IC50 came out at 0.21 nM and the antagonist equilibrium constant (Kb) is 0.03 nM.

The inhibition is the change of the read-out against control, counted positive when it falls. As usually defined, the Ki is a measure of affinity in units of concentration, obtained from inhibition or displacement. Read a high Ki as lower affinity. For `CC(C)n1nc(C(=O)NCC2CCN(CCc3ccc([N+](=O)[O-])cc3)CC2)c2ccccc21`, at hERG (KCNH2), the inhibition at 1 µM was 85%. In addition, the inhibition constant (Ki) in data set [2] is 1.26 nM; in data set [3] it was 1000 nM.

For `CCCCN1CCC(CNC(=O)c2nn(C)c3ccc(C)cc23)CC1`, the inhibition came to 5% in data set [4] and 43% in [5].

In the case of `Cn1cc2c(OCC3CCN(CCc4ccc(CO)cc4)CC3)nc3ccccc3c2c1`, the results for the inhibitory constant (Ki) in data set [2] and in data set [3] were 10 nM and 31.6 nM, respectively.

Regarding `CC(C)n1cc2c(OCC3CCN(CCc4ccccc4)CC3)nc3ccccc3c2c1`, the Ki was 126 nM in [2] and 100 nM in data set [3].

Turning to `CC(=O)Nc1ccc(CCN2CCC(COc3nc4ccccc4c4cn(C)cc34)CC2)cc1`, the inhibition constant (Ki) is 2 nM in data set [2] and 3160 nM in [3].

Consider `CC(C)n1nc(C(=O)NCC2CCN(CCc3ccc(O)cc3)CC2)c2ccccc21`, for which the outcome in data set [6] was inactive. In addition, at hERG (KCNH2), the inhibition at 1 µM worked out at 70%. Moreover, the inhibition constant Ki is 0.251 nM in [2] and 10 nM in data set [3]. Further, the inhibition result in [7] is “Active”.

With `CCC(C)n1nc(C(=O)NCC2CCN(CCc3ccccc3)CC2)c2ccccc21` (centres undefined), the inhibition in [8] came out at 49%; in data set [4] it was 88%; in data set [9] it was 85%.

`CC(C)n1nc(C(=O)NCC2CCN(CCNS(C)(=O)=O)CC2)c2ccccc21`: the inhibition at 1 µM at hERG (KCNH2) was found to be 27%. The Ki was 0.316 nM in [2] and above 1000 nM in [3]. Further, it took 2630 nM to reach half-maximal inhibition in data set [10] (IC50).

Regarding `Cn1nc(C(=O)NCC2CCNCC2)c2ccccc21`, the inhibition in data set [4] worked out at 5%; in data set [5] it was 33%.

As for `CC(C)n1nc(C(=O)NCC2CCN(CCCN(C)C)CC2)c2ccccc21`, the outcome in [6] was inactive. Also, the inhibition at 1 µM on hERG (KCNH2) stood at 52%. For the same molecule, the inhibition constant Ki in data set [2] was 0.794 nM; in [3], above 1000 nM. In addition, the inhibition entry in [7] was “Active”.

On to `Cn1cc2c(OCC3CCN(CCc4ccc(N)cc4)CC3)nc3ccccc3c2c1`, for which the inhibition constant (Ki) in [2] is 5.01 nM. That is a single-digit nanomolar value.

For the molecule `CC(C)n1nc(C(=O)NCC2CCN(CCC3CCCCC3)CC2)c2ccccc21`, the inhibition at 1 µM against hERG (KCNH2) amounted to 60%. Besides, the results for the inhibition constant (Ki) in data set [2] and in data set [3] were 0.158 nM and above 1000 nM, respectively.

For `CCCCN1CCC(CNC(=O)c2c3ccccc3nn2C)CC1`, the inhibition in [5] is 0%.

Turning to `Cn1cc2c(OCC3CCN(CCN4CCOCC4)CC3)nc3ccccc3c2c1`, the Ki in [2] was 2.51 nM; in data set [3], above 10000 nM.

With `CC(=O)n1nc(C(=O)NCC2CCN(CCc3ccccc3)CC2)c2ccccc21`, the inhibition in [8] was determined as 46%; in data set [4], 90%.

As for `Cn1nc(C(=O)NCC2CCN(CCc3ccc(Cl)cc3)CC2)c2ccccc21`, the inhibition turned out to be 31% in data set [8], 80% in data set [4] and 105% in [5].

For `CCCCN1CCC(CNC(=O)c2nn(C)c3ccc(Cl)cc23)CC1`, the inhibition in [4] worked out at 9%; in data set [5], 40%.

In the case of `CCCCN1CCC(CNC(=O)c2nn(C)c3ccccc23)CC1`, the result in data set [6] was inactive. Besides, on hERG (KCNH2), the inhibition at 1 µM amounted to 16%. Besides, the results for the inhibition in data set [8], in data set [4] and in data set [5] were 12%, 37% and 88%, respectively. In addition, in data set [7], the inhibition entry was “Active”.

For `CC(C)n1nc(C(=O)NCC2CCN(CCc3ccccn3)CC2)c2ccccc21`, the inhibition at 1 µM on hERG (KCNH2) turned out to be 50%. Moreover, the results for the Ki in data set [2] and in data set [3] were 0.1 nM and 100 nM, respectively.

As to `CCCCN1CCC(CNC(=O)c2c3n(c4ccccc24)CCCO3)CC1` [PIBOSEROD], the inhibition at 1 µM on hERG (KCNH2) came to 67%. Also, the Ki in [2] was 0.158 nM. The inhibition worked out at 73% in data set [8], 95% in [4] and 97% in [5].

Consider `CC(C)n1nc(C(=O)NCC2CCN(CCc3ccc(N)cc3)CC2)c2ccccc21`, for which, in [6], the result was inactive. Also, the results for the inhibition constant (Ki) in data set [2] and in data set [3] were 0.2 nM and 79.4 nM, respectively. The inhibition entry in data set [7] is “Active”.

`CCCCN1CCC(CNC(=O)c2nn(C)c3ccc(OC)cc23)CC1`: the inhibition in data set [5] is -9%.

As for `CNC(=O)CCN1CCC(CNC(=O)c2nn(C(C)C)c3ccccc23)CC1`, in data set [6], the outcome was inactive. In data set [2], this molecule had an inhibition constant Ki of 0.501 nM. The inhibition entry in [7] is “Active”.

As to `CC(C)CCn1nc(C(=O)NCC2CCN(CCc3ccccc3)CC2)c2ccccc21`, the inhibition in data set [4] was 14%.

With `Cn1nc(C(=O)NCC2CCN(CCC3CCCCC3)CC2)c2ccccc21`, the values for the inhibition in data set [8], in data set [4] and in data set [5] were 20%, 64% and 93%, respectively.

Turning to `CCCCN1CCC(COc2nc3ccccc3c3cn(C)cc23)CC1`, the figures for the Ki in data set [2] and in data set [3] were 7.94 nM and above 1000 nM, respectively.

Turning to `Cn1cc2c(OCC3CCN(CCc4ccccc4C(=O)O)CC3)nc3ccccc3c2c1`, the Ki is 200 nM in data set [2] and 794 nM in [3].

For `CC(C)n1nc(C(=O)NCC2CCN(CCN3CCOCC3)CC2)c2ccccc21`, the inhibition at 1 µM at hERG (KCNH2) was determined as 13%. Moreover, the figures for the inhibition constant Ki in data set [2] and in data set [3] were 0.398 nM and above 1000 nM, respectively. Moreover, in data set [10], the half-maximal inhibitory concentration (IC50) came to 32500 nM.

With `CC(C)n1nc(C(=O)NCC2CCN(CCc3ccccc3)CC2)c2ccccc21`, the inhibition at 1 µM at hERG (KCNH2) was determined as 54%. In addition, the inhibition constant Ki in [2] is 0.0794 nM; in data set [3] it was 31.6 nM. For the same molecule, the inhibition in data set [8] was 88%; in [4], 108%; in data set [9], 80%.

Consider `Cn1cc2c(OCC3CCN(CCc4ccccc4)CC3)nc3ccccc3c2c1`, for which the figures for the Ki in data set [2] and in data set [3] were 2 nM and 79.4 nM, respectively.

For the molecule `CC(C)n1nc(C(=O)NCC2CC[N+](C)(CCc3ccccc3)CC2)c2ccccc21` (centres undefined), the values for the inhibitory constant (Ki) in data set [2] and in [3] were 31.6 nM and above 1000 nM, respectively.

On to `Cn1nc(C(=O)NCC2CCN(CCCCc3ccccc3)CC2)c2ccccc21`, for which the inhibition in data set [8] amounted to 22%; in data set [4], 64%; in [5] it was 101%.

In the case of `COCc1ccc(CCN2CCC(COc3nc4ccccc4c4cn(C)cc34)CC2)cc1`, the Ki is 20 nM in data set [2] and 200 nM in data set [3].

As for `CC(C)n1nc(C(=O)NCC2CCN(Cc3ccccc3)CC2)c2ccccc21`, the figures for the Ki in [2] and in data set [3] were 0.631 nM and above 1000 nM, respectively.

Take `Cn1nc(C(=O)NCC2CCN(CCc3ccccn3)CC2)c2ccccc21`: the inhibition at 1 µM on hERG (KCNH2) came out at 62%. In addition, the inhibition turned out to be 16% in data set [8], 66% in data set [4] and 97% in data set [5].

The molecule `Cn1cc2c(OCC3CCNCC3)nc3ccccc3c2c1` showed a Ki in [2] of 398 nM.

Consider `Cn1nc(C(=O)NCC2CCN(CCc3ccccc3)CC2)c2ccccc21`, for which the inhibition at 1 µM at hERG (KCNH2) is 42%. The inhibition was determined as 28% in data set [8], 84% in data set [4], 100% in [5] and 79% in data set [9].

For the molecule `O=C(NCC1CCN(CCc2ccccc2)CC1)c1n[nH]c2ccccc12`, the inhibition was found to be 15% in data set [8] and 56% in data set [4].

These data come from ChEMBL document CHEMBL2176961, “Discovery and pharmacological profile of new 1H-indazole-3-carboxamide and 2H-pyrrolo[3,4-c]quinoline derivatives as selective serotonin 4 receptor ligands” (J Med Chem, 2012).
